Experimental data as given in ChEMBL document CHEMBL5712912, “Abnormal overexpression of G9a in melanoma cells promotes cancer progression via upregulation of the Notch1 signaling pathway” (Aging (Albany NY), 2020).
Active and inactive are the calls of the source. The calls are words filed in the database; no cut-off is given here.

Legend:
[1] = target: T1, Histone-lysine N-methyltransferase EHMT2 (Homo sapiens) (UniProt Q96KQ7); assay: Inhibition of G9a in human A-375 cells assessed as decrease in Hes1 expression at 2 uM by Western blot analysis; format: cell-based
T1 sequence (whole entry): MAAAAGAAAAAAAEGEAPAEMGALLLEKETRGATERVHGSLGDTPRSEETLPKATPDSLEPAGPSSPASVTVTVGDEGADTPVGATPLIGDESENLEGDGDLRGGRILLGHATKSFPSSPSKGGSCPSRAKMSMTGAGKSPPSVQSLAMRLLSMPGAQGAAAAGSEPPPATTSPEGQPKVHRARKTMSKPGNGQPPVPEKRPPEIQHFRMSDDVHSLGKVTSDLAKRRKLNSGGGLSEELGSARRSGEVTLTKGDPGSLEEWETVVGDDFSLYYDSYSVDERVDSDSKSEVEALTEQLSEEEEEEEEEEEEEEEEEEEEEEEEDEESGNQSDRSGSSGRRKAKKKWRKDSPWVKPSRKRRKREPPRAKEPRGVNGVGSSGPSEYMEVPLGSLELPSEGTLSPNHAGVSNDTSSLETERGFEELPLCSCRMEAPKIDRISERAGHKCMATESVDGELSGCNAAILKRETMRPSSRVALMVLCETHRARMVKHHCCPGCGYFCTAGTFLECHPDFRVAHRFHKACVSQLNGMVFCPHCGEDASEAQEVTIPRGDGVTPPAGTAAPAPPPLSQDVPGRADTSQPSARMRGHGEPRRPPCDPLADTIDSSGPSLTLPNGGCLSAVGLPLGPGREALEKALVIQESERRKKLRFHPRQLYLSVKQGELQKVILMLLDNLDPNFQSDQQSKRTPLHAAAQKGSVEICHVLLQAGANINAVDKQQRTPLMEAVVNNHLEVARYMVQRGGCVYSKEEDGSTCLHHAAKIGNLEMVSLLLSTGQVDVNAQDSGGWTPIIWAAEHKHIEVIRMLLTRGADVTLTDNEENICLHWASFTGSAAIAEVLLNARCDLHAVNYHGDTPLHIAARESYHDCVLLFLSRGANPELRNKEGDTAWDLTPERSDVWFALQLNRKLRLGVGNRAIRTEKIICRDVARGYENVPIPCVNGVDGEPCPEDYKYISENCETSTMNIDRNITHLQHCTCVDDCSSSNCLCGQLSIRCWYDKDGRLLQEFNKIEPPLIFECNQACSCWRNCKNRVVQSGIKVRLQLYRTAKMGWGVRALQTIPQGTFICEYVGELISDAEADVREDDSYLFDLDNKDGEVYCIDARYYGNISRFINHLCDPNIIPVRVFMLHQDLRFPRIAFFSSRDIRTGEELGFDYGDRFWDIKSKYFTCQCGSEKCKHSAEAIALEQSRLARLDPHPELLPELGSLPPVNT

[2] = test system: M14; assay: Induction of apoptosis in human M14 cells overexpressing NCID assessed as live cells by Annexin V-FITC/PI staining based flow cytometry (Rvb-95.1%); format: functional; conditions: dose 2 µM
[3] = test system: M14; assay: Induction of apoptosis in human M14 cells assessed as early apoptotic cells at 2 uM by Annexin V-FITC/PI staining based flow cytometry (reference value: 0.43%); format: functional
[4] = test system: M14; assay: Induction of apoptosis in human M14 cells overexpressing NCID assessed as necrotic cells by Annexin V-FITC/PI staining based flow cytometry (Rvb-1.34%); format: functional; conditions: dose 2 µM
[5] = test system: A-375; assay: Cytotoxicity against human A-375 cells assessed as reduction in cell viability by CCK-8 assay; format: functional, cell-based
How it was run: (§1)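 CCK8 proliferation assay. M14 or A375 cells, NICD plasmid-transfected where stated, were seeded at about 1000 cells per well, with 0.1% DMSO-treated cells as control. CCK8 reagent was added every 24 h and incubated 90 min at 37 °C, then OD read at 450 nm to build a proliferation curve. IC50 came from a dose-dependent viability series in A375.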

[6] = target: T1, Histone-lysine N-methyltransferase EHMT2 (Homo sapiens); assay: Inhibition of G9a in human A-375 cells assessed as decrease in H3K9me2 expression at 2 uM by Western blot analysis; format: cell-based
[7] = test system: M14; assay: Induction of apoptosis in human M14 cells assessed as necrotic cells at 2 uM by Annexin V-FITC/PI staining based flow cytometry (reference value: 1.34%); format: functional
[8] = test system: A-375; assay: Induction of apoptosis in human A-375 cells overexpressing […] assessed as live cells by Annexin V-FITC/PI staining based flow cytometry (Rvb-95.1%); format: functional; conditions: dose 2 µM
[9] = test system: A-375; assay: Cytotoxicity against human A-375 cells assessed as effect on cell survival at <0.5 nM by CCK-8 assay; format: functional, cell-based
[10] = test system: M14; assay: Antimigratory activity against human M14 cells overexpressing NICD at 2 uM by transwell assay; format: functional, cell-based
How it was run: (§2)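 Transwell assay in M14 or A375 cells cultured in high-glucose DMEM with 10% FBS and penicillin/streptomycin; NICD overexpression plasmid transfected with Lipofectamine 2000. Invasion inserts coated with Matrigel diluted 1:6 in serum-free 1640 medium and set at 37 °C for 4 h; migration inserts uncoated, 5000 cells seeded. Control cells received DMSO. Migrated or invaded cells counted.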

[11] = test system: A-375; assay: Induction of apoptosis in human A-375 cells overexpressing […] assessed as late apoptotic cells by Annexin V-FITC/PI staining based flow cytometry (Rvb-3.10%); format: functional; conditions: dose 2 µM
[12] = test system: M14; assay: Antiinvasive activity against human M14 cells overexpressing NICD at 2 uM by transwell assay; format: functional, cell-based; how it was run: as §2
[13] = target: T1, Histone-lysine N-methyltransferase EHMT2 (Homo sapiens); assay: Inhibition of G9a in human M14 cells assessed as decrease in Hes1 expression at 2 uM by Western blot analysis; format: cell-based
[14] = test system: M14; assay: Induction of apoptosis in human M14 cells overexpressing NICD assessed as reduction in Bcl-2 expression at 2 uM by Western blot analysis; format: functional, cell-based
[15] = target: T1, Histone-lysine N-methyltransferase EHMT2 (Homo sapiens); assay: Inhibition of G9a in human A-375 cells overexpressing NICD assessed as reduction in AKT phosphorylation at 2 uM by Western blot analysis; format: cell-based
[16] = test system: A-375; assay: Induction of apoptosis in human A-375 cells overexpressing […] assessed as early apoptotic cells by Annexin V-FITC/PI staining based flow cytometry (Rvb-0.43%); format: functional; conditions: dose 2 µM
[17] = test system: A-375; assay: Antiproliferative activity against human A-375 cells overexpressing NICD assessed as reduction in cell proliferation at 2 uM by CCK-8 assay; format: functional, cell-based; how it was run: as §1
[18] = target: T1, Histone-lysine N-methyltransferase EHMT2 (Homo sapiens); assay: Inhibition of G9a in human M14 cells assessed as decrease in H3K9me2 expression at 2 uM by Western blot analysis; format: cell-based
[19] = test system: A-375; assay: Antitumor activity against human A-375 cells xenografted in nude mouse assessed as tumor growth inhibition at 5 mg/kg, ip administered every other day for 10 days measured post-last dose by caliper method; format: functional, organism-based; conditions: time 10.0 day
How it was run: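 Male nude mice, 6 weeks old, were given A375 cells (2X 106) subcutaneously. After one week, animals with palpable xenografts were randomised into two groups: DMSO vehicle, or compound at 5 mg/kg i.p. every other day for 10 days. Tumour volume was measured, and body weight was monitored.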

[20] = test system: M14; assay: Induction of apoptosis in human M14 cells assessed as live cells at 2 uM by Annexin V-FITC/PI staining based flow cytometry (reference value: 95.1%); format: functional
[21] = test system: A-375; assay: Induction of apoptosis in human A-375 cells assessed as late apoptotic cells at 2 uM by Annexin V-FITC/PI staining based flow cytometry (reference value: 3.10%); format: functional
[22] = test system: A-375; assay: Induction of apoptosis in human A-375 cells assessed as necrotic cells at 2 uM by Annexin V-FITC/PI staining based flow cytometry (reference value: 1.34%); format: functional
[23] = test system: M14; assay: Antiproliferative activity against human M14 cells assessed as reduction in cell proliferation at 2 uM by CCK-8 assay; format: functional, cell-based; how it was run: as §1
[24] = test system: M14; assay: Induction of apoptosis in human M14 cells assessed as reduction in Bcl-2 expression at 2 uM by Western blot analysis; format: functional, cell-based

Q: With `COc1cc2c(NC3CCN(C(C)C)CC3)nc(N3CCC(F)(F)CC3)nc2cc1OCCCN1CCCC1` as the molecule, how does the inhibition [1] read?
A: The inhibition was “Active”.

Q: And the Activity [2]?
A: Its Activity is 94.9%.

Q: And the Activity [3]?
A: The Activity was 4.8%.

Q: And the Activity [4]?
A: The Activity was 0.76%.

Q: And the Activity [5]?
A: The Activity was “Dose-Dependent Effect”.

Q: And the IC50 [5]?
A: The IC50 was 3.06 µM.

Q: And the inhibition [6]?
A: Its inhibition is “Active”.

Q: And the Activity [7]?
A: The Activity was 0.27%.

Q: What about the Activity [8] of the same molecule?
A: Its Activity is 94.9%.

Q: And the Activity [9]?
A: Its Activity is “inactive”.

Q: And the Activity [10]?
A: The Activity was “inactive”.

Q: What about the Activity [11] of the same molecule?
A: Its Activity is 3.59%.

Q: And the Activity [12]?
A: The Activity was “inactive”.

Q: What about the inhibition [13] of the same molecule?
A: Its inhibition is “Active”.

Q: What about the Activity [14] of the same molecule?
A: The Activity was “inactive”.

Q: And the inhibition [15]?
A: The inhibition was “inactive”.

Q: And the Activity [16]?
A: The Activity was 0.75%.

Q: What about the Activity [17] of the same molecule?
A: The Activity was “inactive”.

Q: What about the inhibition [18] of the same molecule?
A: Its inhibition is “Active”.

Q: And the TGI [19]?
A: Its TGI is “Active”.

Q: What about the Activity [20] of the same molecule?
A: The Activity was 89.8%.

Q: And the Activity [21]?
A: The Activity was 5.17%.

Q: And the Activity [22]?
A: The Activity was 0.27%.

Q: What about the Activity [23] of the same molecule?
A: The Activity was “Active”.

Q: And the Activity [24]?
A: The Activity was “Active”.
